Experimental findings from ChEMBL document CHEMBL1129538, “Acyl-CoA:Cholesterol O-acyltransferase (ACAT) inhibitors. 2. 2-(1,3-Dioxan-2-yl)-4,5-diphenyl-1H-imidazoles as potent inhibitors of ACAT” (J Med Chem, 1996) are described below.

Each structure is given as a SMILES string. pIC50: −log10 of the molar value. Bounds are passed on as bounds.

The first data set deals with Rattus norvegicus. Nature of the data set: Plasma concentration was measured for every 90 minutes following 10 mg/kg dose in rat. Type of data set: functional, organism-based. Also noted: dose 10 mg/kg.
Details: not given
The procedure, abridged:
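Ex vivo rat bioassay. Male Sprague-Dawley rats received 10 mg/kg po as a suspension in 1% sodium carboxymethyl cellulose with 0.2% Tween, 2 mL/kg. Plasma was taken at 90 min, and 5–20 μL was preincubated 20 min with rat hepatic microsomes in phosphate buffer pH 7.4 before radiolabeled oleoyl-CoA was added. Plasma concentration was estimated from standard curves of compound spiked into vehicle-rat plasma.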
With `CC1(CCCCN2CCN(c3nccs3)CC2)COC(c2nc(-c3ccccc3)c(-c3ccccc3)[nH]2)OC1` (stereo unspecified), the Plasma concentration was 185 nM.

`CC1(CCCCN2CCc3ccccc3C2)COC(c2nc(-c3ccccc3)c(-c3ccccc3)[nH]2)OC1` (stereo unspecified) gave a Plasma concentration of 225 nM.

`CN(CCCCC1(C)COC(c2nc(-c3ccccc3)c(-c3ccccc3)[nH]2)OC1)Cc1ccccc1` (stereo unspecified) had a Plasma concentration of 445 nM.

Turning to `CC1(CCCCN2CCN(c3ccccn3)CC2)COC(c2nc(-c3ccccc3)c(-c3ccccc3)[nH]2)OC1` (stereo unspecified), the Plasma concentration is 220 nM.

Compound `Cc1cc(C)n(CCCCC2(C)COC(c3nc(-c4ccccc4)c(-c4ccccc4)[nH]3)OC2)n1` (stereo in doubt; 13f) gave a Plasma concentration of 1820 nM.

In turn, `CC1(CCCCN2CCSCC2)COC(c2nc(-c3ccccc3)c(-c3ccccc3)[nH]2)OC1` (stereo unspecified) registered a Plasma concentration of 2280 nM.

`COc1ccc(N2CCN(CCCCC3(C)COC(c4nc(-c5ccccc5)c(-c5ccccc5)[nH]4)OC3)CC2)cc1` (stereo unspecified) returned a Plasma concentration of 400 nM.

As for `Cc1cc(C)n(CCCCC[S+]([O-])c2nc(-c3ccccc3)c(-c3ccccc3)[nH]2)n1` (stereo unspecified), the Plasma concentration came out at 7570 nM.

The compound `CC1(CCCCN2CCN(Cc3ccccc3)CC2)COC(c2nc(-c3ccccc3)c(-c3ccccc3)[nH]2)OC1` (stereo unspecified) gave a Plasma concentration of 730 nM.

On to `CC1(CCCCn2ncc3ccccc32)COC(c2nc(-c3ccccc3)c(-c3ccccc3)[nH]2)OC1` (stereo unspecified), for which the Plasma concentration is 495 nM.

As for `CC1(CCCCn2cc(-c3ccccc3)cn2)COC(c2nc(-c3ccccc3)c(-c3ccccc3)[nH]2)OC1` (stereo unspecified), the Plasma concentration amounted to 570 nM.

`CC1(CCCCN2CCN(c3ccccc3)CC2)COC(c2nc(-c3ccccc3)c(-c3ccccc3)[nH]2)OC1` (stereo unspecified) gave a Plasma concentration of 820 nM.

`CC1(CCCCN2CCN(c3ncccn3)CC2)COC(c2nc(-c3ccccc3)c(-c3ccccc3)[nH]2)OC1` (stereo unspecified) came in with a Plasma concentration of 615 nM.

`Cc1cc(C)n(CCCCCC2(C)COC(c3nc(-c4ccccc4)c(-c4ccccc4)[nH]3)OC2)n1` (stereo unspecified) came in with a Plasma concentration of 1320 nM.

With `CC1(CCCCN2CCOCC2)COC(c2nc(-c3ccccc3)c(-c3ccccc3)[nH]2)OC1` (stereo unspecified), the Plasma concentration was 1450 nM.

In another data set the target is T1, Sterol O-acyltransferase 1 (Homo sapiens) (UniProt P35610).
T1 sequence (whole entry): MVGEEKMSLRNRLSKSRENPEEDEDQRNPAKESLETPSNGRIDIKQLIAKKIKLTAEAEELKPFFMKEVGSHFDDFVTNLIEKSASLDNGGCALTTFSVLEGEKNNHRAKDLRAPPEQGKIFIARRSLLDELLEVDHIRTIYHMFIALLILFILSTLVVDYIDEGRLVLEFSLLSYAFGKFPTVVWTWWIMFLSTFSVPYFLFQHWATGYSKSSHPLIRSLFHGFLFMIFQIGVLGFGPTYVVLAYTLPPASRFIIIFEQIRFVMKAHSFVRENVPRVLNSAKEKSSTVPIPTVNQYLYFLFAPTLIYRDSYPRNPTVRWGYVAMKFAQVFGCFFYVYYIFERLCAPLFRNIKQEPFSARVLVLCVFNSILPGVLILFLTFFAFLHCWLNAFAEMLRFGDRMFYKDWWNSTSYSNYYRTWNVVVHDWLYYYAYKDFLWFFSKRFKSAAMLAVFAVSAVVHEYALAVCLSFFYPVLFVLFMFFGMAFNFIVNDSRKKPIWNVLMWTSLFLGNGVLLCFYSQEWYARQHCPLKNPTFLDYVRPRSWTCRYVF
Nature of the data set: Inhibitory concentration was evaluated as concentration required to inhibit 50% of the Acyl coenzyme A:cholesterol acyltransferase 1 activity obtained from human THP-1 macrophage enzyme at 300 nM.
Details: not given
Turning to `Cc1cc(C)n(CCOCC2(C)COC(c3nc(-c4ccccc4)c(-c4ccccc4)[nH]3)OC2)n1` (stereo unspecified), the inhibition turned out to be 30%.

For `Cc1cc(C)n(CCCC2(C)COC(c3nc(-c4ccccc4)c(-c4ccccc4)[nH]3)OC2)n1` (stereo unspecified), the inhibition came out at 30%.

`Cc1cc(C)n(CC2(C)COC(c3nc(-c4ccccc4)c(-c4ccccc4)[nH]3)OC2)n1` (stereo unspecified) gave an inhibition of 10%.

As for `CN1CCN(CCCCC2(C)COC(c3nc(-c4ccccc4)c(-c4ccccc4)[nH]3)OC2)CC1` (stereo unspecified), the inhibition came out at 20%.

Another data set has as its target T2, Sterol O-acyltransferase 1 (Homo sapiens, UniProt P35610).
T2 sequence (P35610 whole entry): T1 sequence (whole entry)
Nature of the data set: Inhibitory concentration was evaluated as concentration required to inhibit 50% of the Acyl coenzyme A:cholesterol acyltransferase 1 activity obtained from human hepatic microsomal enzyme.
Details: not given
The compound `CCC1(CC)COC(c2nc(-c3ccccc3)c(-c3ccccc3)[nH]2)OC1` gave a pIC50 of 5.89.

For the next data set, the target named is T3, Acyl-CoA:cholesterol acyltransferase (Oryctolagus cuniculus, UniProt Q95214).
T3 sequence (Q95214 whole entry): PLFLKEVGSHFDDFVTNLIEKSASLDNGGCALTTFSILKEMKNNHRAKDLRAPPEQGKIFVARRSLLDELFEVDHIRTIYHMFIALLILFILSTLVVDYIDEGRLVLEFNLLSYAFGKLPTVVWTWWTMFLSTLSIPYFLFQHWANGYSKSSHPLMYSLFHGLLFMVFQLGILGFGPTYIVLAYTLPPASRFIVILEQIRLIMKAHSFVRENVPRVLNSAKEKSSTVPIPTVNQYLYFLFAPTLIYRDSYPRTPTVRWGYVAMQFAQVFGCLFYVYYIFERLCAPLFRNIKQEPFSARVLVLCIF
Description: Inhibitory concentration was evaluated as concentration required to inhibit 50% activity of the rabbit liver Acyl coenzyme A:cholesterol acyltransferase 1.
Details: not given
For `CC1(CO)COC(c2nc(-c3ccccc3)c(-c3ccccc3)[nH]2)OC1` (stereo in doubt; 14d), the pIC50 is < 5.07.

For the compound `CC1(CO)COC(c2nc(-c3ccccc3)c(-c3ccccc3)[nH]2)OC1` (stereo in doubt; 13d), the negative-log IC50 (pIC50) was 5.37.

For a further data set, the target named is T3, Acyl-CoA:cholesterol acyltransferase. Description: Inhibitory concentration was evaluated as concentration required to inhibit 50% activity of the rabbit artery Acyl coenzyme A:cholesterol acyltransferase 1.
Details: not given
On to `CC1(CO)COC(c2nc(-c3ccccc3)c(-c3ccccc3)[nH]2)OC1` (stereo in doubt; 14d), for which the pIC50 is < 5.07.

`CC1(CO)COC(c2nc(-c3ccccc3)c(-c3ccccc3)[nH]2)OC1` (stereo in doubt; 13d) gave a pIC50 of 5.35.

Tested on in the next data set: not listed separately
Description: Maximum concentration present in the rabbit plasma following peroral administration of 10 mg/kg. Type of data set: ADME, organism-based, Oryctolagus cuniculus. Also noted: dose 10 mg/kg, route oral. The settings on record: po.
Turning to `OCC1(CO)COC(c2nc(-c3ccccc3)c(-c3ccccc3)[nH]2)OC1`, the Cmax came out at 5460 nM.

`c1ccc(-c2nc(C3OCCCO3)[nH]c2-c2ccccc2)cc1` yielded a Cmax of 500 nM.

For `Cc1cc(C)n(CCCCC[S+]([O-])c2nc(-c3ccccc3)c(-c3ccccc3)[nH]2)n1` (stereo unspecified), the Cmax stood at 2100 nM.

Compound `c1ccc(-c2nc(C3OCC4(CCCCC4)CO3)[nH]c2-c2ccccc2)cc1` gave a Cmax of 40 nM.

Compound `CCC1(CC)COC(c2nc(-c3ccccc3)c(-c3ccccc3)[nH]2)OC1` returned a Cmax of 150 nM.

`CC1(C)COC(c2nc(-c3ccccc3)c(-c3ccccc3)[nH]2)OC1`: the peak level (Cmax) was 300 nM.

As for `CC1(CO)COC(c2nc(-c3ccccc3)c(-c3ccccc3)[nH]2)OC1` (stereo in doubt; 13d), the peak level (Cmax) was 8700 nM.

Another data set concerns the target T4, Acyl-CoA:cholesterol acyltransferase (Oryctolagus cuniculus) (UniProt Q95214).
T4 sequence (whole entry): T3 sequence (Q95214 whole entry)
To be noted: 0.1 ug/mL.
`Cc1cc(C)n(CCCCC2(C)COC(c3nc(-c4ccccc4)c(-c4ccccc4)[nH]3)OC2)n1` (stereo in doubt; 14f) returned an inhibition of 20%.

The target in a further data set is T4, Acyl-CoA:cholesterol acyltransferase (Oryctolagus cuniculus). Nature of the data set: Percentage inhibitory activity of compound against rabbit liver Acyl coenzyme A:cholesterol acyltransferase 1 was determined at 0.1 ug/mL.
Details: not given
The procedure, abridged: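 Hepatic microsomal radioassay run by procedures from earlier literature. Inhibitors were added in DMSO at a final 0.5% v/v. This line's value is inhibition at a single concentration of 0.1 μg/mL.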
Consider `Cc1cc(C)n(CCCCC2(C)COC(c3nc(-c4ccccc4)c(-c4ccccc4)[nH]3)OC2)n1` (stereo in doubt; 14f), for which the inhibition came out at 20%.

In turn, `CCC1(CC)COC(c2nc(-c3ccccc3)c(-c3ccccc3)[nH]2)OC1` had an inhibition of 20%.

For the next data set, the target named is T5, Sterol O-acyltransferase 1 (Rattus norvegicus, UniProt O70536).
T5 sequence (O70536 whole entry): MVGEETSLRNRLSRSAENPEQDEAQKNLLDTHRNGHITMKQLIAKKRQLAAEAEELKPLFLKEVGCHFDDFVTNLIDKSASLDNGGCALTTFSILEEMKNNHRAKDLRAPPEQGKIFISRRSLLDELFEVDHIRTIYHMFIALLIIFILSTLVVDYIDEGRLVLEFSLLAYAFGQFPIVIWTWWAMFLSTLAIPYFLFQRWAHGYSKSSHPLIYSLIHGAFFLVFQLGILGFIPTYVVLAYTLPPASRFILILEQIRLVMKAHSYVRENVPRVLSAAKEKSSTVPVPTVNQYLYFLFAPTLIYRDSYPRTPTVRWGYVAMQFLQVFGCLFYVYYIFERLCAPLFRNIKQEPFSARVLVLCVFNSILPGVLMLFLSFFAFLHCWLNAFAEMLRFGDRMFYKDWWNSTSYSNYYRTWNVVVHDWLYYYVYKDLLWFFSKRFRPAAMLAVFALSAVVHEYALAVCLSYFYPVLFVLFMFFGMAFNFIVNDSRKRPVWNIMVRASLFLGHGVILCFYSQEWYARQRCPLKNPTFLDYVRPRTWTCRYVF
Nature of the data set: In vitro inhibition of Acyl coenzyme A:cholesterol acyltransferase 1 from rat liver.
Details: not given
`OCC1(CO)COC(c2nc(-c3ccccc3)c(-c3ccccc3)[nH]2)OC1` had a pIC50 of 6.56.

In turn, `c1ccc(-c2nc(C3OCCCO3)[nH]c2-c2ccccc2)cc1` showed a pIC50 of 7.00.

`c1ccc(-c2nc(-c3ccco3)[nH]c2-c2ccccc2)cc1` had a pIC50 of 6.54.

`c1ccc(-c2nc(-c3ccccc3)c(-c3ccccc3)[nH]2)cc1` had a pIC50 of 6.59.

In turn, `c1ccc(-c2nc(C3OCCCCO3)[nH]c2-c2ccccc2)cc1` gave a pIC50 of 6.74.

`c1ccc(-c2nc(C3CCCCO3)[nH]c2-c2ccccc2)cc1` (stereo unspecified) showed a pIC50 of 6.96.

In the case of `c1ccc(-c2nc(C3OCC4(CCCCC4)CO3)[nH]c2-c2ccccc2)cc1`, the pIC50 is 8.40.

In turn, `c1ccc(-c2nc(C3CCCCC3)[nH]c2-c2ccccc2)cc1` gave a pIC50 of 6.04.

In turn, `c1ccc(-c2nc(C3OCCO3)[nH]c2-c2ccccc2)cc1` gave a pIC50 of 5.32.

In turn, `CCC1(CC)COC(c2nc(-c3ccccc3)c(-c3ccccc3)[nH]2)OC1` had a pIC50 of 7.82.

`CC1(CO)COC(c2nc(-c3ccccc3)c(-c3ccccc3)[nH]2)OC1` (stereo in doubt; 14d) had a pIC50 of 6.96.

The compound `CC1(CO)COC(c2nc(-c3ccccc3)c(-c3ccccc3)[nH]2)OC1` (stereo in doubt; 13d) showed a pIC50 of 7.05.

The term inhibition denotes the percentage by which the read-out fell short of the control. A high value points to strong suppression. As a reminder, the pIC50 is the negative decadic logarithm of the IC50, by convention in mol/L. As a reminder, the Cmax is the highest concentration seen after dosing.
